The values that follow come from ChEMBL document CHEMBL1134386, “Cardioselective K(ATP) channel blockers derived from a new series of m-anisamidoethylbenzenesulfonylthioureas” (J Med Chem, 2001).

One test addresses T1, Sulfonylurea receptor 1, Kir6.2 (Homo sapiens) (UniProt Q14654+Q09428). Briefly: Antiarrhythmic effect in hSUR1/hKir6.2 (pancreatic KATP channel) transfected in CHO cells at a dose of 1 uM. The class given is functional, cell-based. Particulars: at 1 µM. Summed up:
(§1)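 CHO cells stably expressing SUR1/Kir6.2, seeded the day before and washed three times in PBS. Loaded with voltage dye DiBAC4(3), added as a 10 µM solution, with diazoxide, added as a 400 µM solution, both in PBS; 30 min at 37 °C. Compound added after 4 min of baseline. Fluorescence read with 488 nm excitation every 20 s for 20 min. Mean of at least four experiments.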
In the case of `CN/C(S)=N/S(=O)(=O)c1cc(CCNC(=O)c2cc(Cl)ccc2OC)ccc1OCCOC`, the inhibition (in general, the drop in the measured response relative to a control, in per cent) is 26.2%.
Regarding `CN/C(S)=N/S(=O)(=O)c1cc(CCNC(=O)c2cc(Cl)ccc2OC)ccc1SC`, the inhibition was determined as 15.2%.
On to `C#Cc1ccc(CCNC(=O)c2cc(Cl)ccc2OC)cc1S(=O)(=O)/N=C(\S)NC`, for which the inhibition was determined as 3.4%.
Consider `CN/C(S)=N/S(=O)(=O)c1cc(CCNC(=O)c2cc(Cl)ccc2OC)ccc1Br`, for which the inhibition stood at 2.2%.
Same read-out and setting: the value for `CNC(=O)NS(=O)(=O)c1cc2c(cc1OC)OCCC2CNC(=O)c1cc(Cl)ccc1OC` (single isomer, unassigned; (-)) was 14.2%; that for `CN/C(S)=N/S(=O)(=O)c1cc(CCNC(=O)c2cc(Cl)ccc2OC)ccc1-c1ccccc1` was 33%.
On the same count and under the same terms, the value for `CN/C(S)=N/S(=O)(=O)c1cc(CCNC(=O)c2cc(Cl)ccc2OC)ccc1C(C)C` was 29.3%; that for `CCCOc1ccc(CCNC(=O)c2cc(Cl)ccc2OC)cc1S(=O)(=O)/N=C(\S)NC` was 63.6%.
Still for that read-out and setting: the value for `CCOc1ccc(CCNC(=O)c2cc(Cl)ccc2OC)cc1S(=O)(=O)/N=C(\S)NC` was 16.3%.
As to `COc1ccc(Cl)cc1C(=O)NCCc1ccc(OC)c(S(=O)(=O)NC(=O)N(C)C)c1`, the inhibition is -3.2%.
On the same count and under the same terms, the value for `CN/C(S)=N/S(=O)(=O)c1cc(CCNC(=O)c2cc(Cl)ccc2OC)ccc1Cl` was 2.8%.
As to `CN/C(S)=N/S(=O)(=O)c1cc(CCNC(=O)c2cc(Cl)ccc2OC)cc(OC)c1OC`, the inhibition was -2.12%.
As for `CN/C(S)=N/S(=O)(=O)c1cc(CCNC(=O)c2cc(Cl)ccc2OC)ccc1N1CCOCC1`, the inhibition was 26.7%.
`CN/C(S)=N/S(=O)(=O)c1cc(CCNC(=O)c2cc(Cl)ccc2OC)ccc1I`: the inhibition is 19.2%.
For the compound `CN/C(S)=N/S(=O)(=O)c1cc(CCNC(=O)c2cc(Cl)ccc2OC)c(OC)cc1OC`, the inhibition was 0.7%.
Turning to `CN/C(S)=N/S(=O)(=O)c1cc(CCNC(=O)c2cc(Cl)ccc2OC)c(OC)c(C)c1OC`, the inhibition came to 6.7%.
Still for that read-out and setting: the value for `CCc1ccc(CCNC(=O)c2cc(Cl)ccc2OC)cc1S(=O)(=O)/N=C(\S)NC` was 20.5%.
As to `CN/C(S)=N/S(=O)(=O)c1cc(CCNC(=O)c2cc(Cl)ccc2OC)ccc1C`, the inhibition worked out at 21%.
For the compound `CN/C(S)=N/S(=O)(=O)c1cc(CCNC(=O)c2cc(Cl)ccc2OC)ccc1-c1ccco1`, the inhibition worked out at 16%.
Still for that read-out and setting: the value for `CN/C(S)=N/S(=O)(=O)c1cc(CCNC(=O)c2cc(Cl)ccc2OC)c(C)c(C)c1OC` was 6.1%; that for `CNC(=O)NS(=O)(=O)c1cc(CCNC(=O)c2cc(Cl)ccc2OC)ccc1OC` was -1.3%.

For another test, the target named is T1, Sulfonylurea receptor 1, Kir6.2 (Homo sapiens). Nature of the test: Antiarrhythmic effect in hSUR1/hKir6.2 (pancreatic KATP channel) transfected in CHO cells at a dose of 10 uM. In kind it is functional, cell-based. Conditions: at 10 µM. In outline:
as §1
As for `CN/C(S)=N/S(=O)(=O)c1cc(CCNC(=O)c2cc(Cl)ccc2OC)ccc1OCCOC`, the inhibition was found to be 49.5%.
In the case of `CN/C(S)=N/S(=O)(=O)c1cc(CCNC(=O)c2cc(Cl)ccc2OC)ccc1SC`, the inhibition is 81.4%.
With `C#Cc1ccc(CCNC(=O)c2cc(Cl)ccc2OC)cc1S(=O)(=O)/N=C(\S)NC`, the inhibition stood at 27.6%.
Consider `CN/C(S)=N/S(=O)(=O)c1cc(CCNC(=O)c2cc(Cl)ccc2OC)ccc1Br`, for which the inhibition turned out to be 67.7%.
For `CNC(=O)NS(=O)(=O)c1cc2c(cc1OC)OCCC2CNC(=O)c1cc(Cl)ccc1OC` (single isomer, unassigned; (-)), the inhibition came out at 105%.
Consider `CN/C(S)=N/S(=O)(=O)c1cc(CCNC(=O)c2cc(Cl)ccc2OC)ccc1-c1ccccc1`, for which the inhibition amounted to 67.7%.
As to `CN/C(S)=N/S(=O)(=O)c1cc(CCNC(=O)c2cc(Cl)ccc2OC)ccc1C(C)C`, the inhibition was found to be 92.4%.
With `CCCOc1ccc(CCNC(=O)c2cc(Cl)ccc2OC)cc1S(=O)(=O)/N=C(\S)NC`, the inhibition worked out at 103%.
For `CCOc1ccc(CCNC(=O)c2cc(Cl)ccc2OC)cc1S(=O)(=O)/N=C(\S)NC`, the inhibition amounted to 75.4%.
For `COc1ccc(Cl)cc1C(=O)NCCc1ccc(OC)c(S(=O)(=O)NC(=O)N(C)C)c1`, the inhibition is 25%.
As for `CN/C(S)=N/S(=O)(=O)c1cc(CCNC(=O)c2cc(Cl)ccc2OC)ccc1Cl`, the inhibition worked out at 40.1%.
On to `CN/C(S)=N/S(=O)(=O)c1cc(CCNC(=O)c2cc(Cl)ccc2OC)cc(OC)c1OC`, for which the inhibition is -2.34%.
Same read-out and setting: the value for `CN/C(S)=N/S(=O)(=O)c1cc(CCNC(=O)c2cc(Cl)ccc2OC)ccc1N1CCOCC1` was 89.1%; that for `CN/C(S)=N/S(=O)(=O)c1cc(CCNC(=O)c2cc(Cl)ccc2OC)ccc1I` was 89.2%; that for `CN/C(S)=N/S(=O)(=O)c1cc(CCNC(=O)c2cc(Cl)ccc2OC)c(OC)cc1OC` was 30.5%.
In the case of `CN/C(S)=N/S(=O)(=O)c1cc(CCNC(=O)c2cc(Cl)ccc2OC)c(OC)c(C)c1OC`, the inhibition is 47.8%.
Take `CCc1ccc(CCNC(=O)c2cc(Cl)ccc2OC)cc1S(=O)(=O)/N=C(\S)NC`: the inhibition turned out to be 92.9%.
As to `CN/C(S)=N/S(=O)(=O)c1cc(CCNC(=O)c2cc(Cl)ccc2OC)ccc1C`, the inhibition was 74.8%.
Still for that read-out and setting: the value for `CN/C(S)=N/S(=O)(=O)c1cc(CCNC(=O)c2cc(Cl)ccc2OC)ccc1-c1ccco1` was 82.7%; that for `CN/C(S)=N/S(=O)(=O)c1cc(CCNC(=O)c2cc(Cl)ccc2OC)c(C)c(C)c1OC` was 64.9%; that for `CNC(=O)NS(=O)(=O)c1cc(CCNC(=O)c2cc(Cl)ccc2OC)ccc1OC` was 43.9%.

The next test has the same target. Nature of the test: Antiarrhythmic effect in hSUR1/hKir6.2 (pancreatic KATP channel) transfected in CHO cells at a dose of 0.1 uM. The class given is functional, cell-based. Particulars: at 0.1 µM. In outline:
as §1
As to `CN/C(S)=N/S(=O)(=O)c1cc(CCNC(=O)c2cc(Cl)ccc2OC)ccc1OCCOC`, the inhibition came to 12.5%.
Still for that read-out and setting: the value for `CN/C(S)=N/S(=O)(=O)c1cc(CCNC(=O)c2cc(Cl)ccc2OC)ccc1SC` was -2.1%.
`C#Cc1ccc(CCNC(=O)c2cc(Cl)ccc2OC)cc1S(=O)(=O)/N=C(\S)NC`: the inhibition was 3.3%.
Consider `CN/C(S)=N/S(=O)(=O)c1cc(CCNC(=O)c2cc(Cl)ccc2OC)ccc1Br`, for which the inhibition came to 3.3%.
As to `CNC(=O)NS(=O)(=O)c1cc2c(cc1OC)OCCC2CNC(=O)c1cc(Cl)ccc1OC` (single isomer, unassigned; (-)), the inhibition was found to be 2.5%.
With `CN/C(S)=N/S(=O)(=O)c1cc(CCNC(=O)c2cc(Cl)ccc2OC)ccc1-c1ccccc1`, the inhibition was determined as 9.4%.
Take `CN/C(S)=N/S(=O)(=O)c1cc(CCNC(=O)c2cc(Cl)ccc2OC)ccc1C(C)C`: the inhibition is 12%.
On the same count and under the same terms, the value for `CCCOc1ccc(CCNC(=O)c2cc(Cl)ccc2OC)cc1S(=O)(=O)/N=C(\S)NC` was 4.2%.
For the compound `CCOc1ccc(CCNC(=O)c2cc(Cl)ccc2OC)cc1S(=O)(=O)/N=C(\S)NC`, the inhibition was -2.7%.
Still for that read-out and setting: the value for `COc1ccc(Cl)cc1C(=O)NCCc1ccc(OC)c(S(=O)(=O)NC(=O)N(C)C)c1` was -3.6%; that for `CN/C(S)=N/S(=O)(=O)c1cc(CCNC(=O)c2cc(Cl)ccc2OC)ccc1Cl` was 2.3%; that for `CN/C(S)=N/S(=O)(=O)c1cc(CCNC(=O)c2cc(Cl)ccc2OC)cc(OC)c1OC` was -3.8%.
Still for that read-out and setting: the value for `CN/C(S)=N/S(=O)(=O)c1cc(CCNC(=O)c2cc(Cl)ccc2OC)ccc1N1CCOCC1` was -1.6%; that for `CN/C(S)=N/S(=O)(=O)c1cc(CCNC(=O)c2cc(Cl)ccc2OC)ccc1I` was 1.7%; that for `CN/C(S)=N/S(=O)(=O)c1cc(CCNC(=O)c2cc(Cl)ccc2OC)c(OC)cc1OC` was -1%.
The same measure, in the same setting: the value for `CN/C(S)=N/S(=O)(=O)c1cc(CCNC(=O)c2cc(Cl)ccc2OC)c(OC)c(C)c1OC` was -2%; that for `CCc1ccc(CCNC(=O)c2cc(Cl)ccc2OC)cc1S(=O)(=O)/N=C(\S)NC` was 1.3%.
For the compound `CN/C(S)=N/S(=O)(=O)c1cc(CCNC(=O)c2cc(Cl)ccc2OC)ccc1C`, the inhibition turned out to be 1.9%.
On to `CN/C(S)=N/S(=O)(=O)c1cc(CCNC(=O)c2cc(Cl)ccc2OC)ccc1-c1ccco1`, for which the inhibition was -2.6%.
`CN/C(S)=N/S(=O)(=O)c1cc(CCNC(=O)c2cc(Cl)ccc2OC)c(C)c(C)c1OC`: the inhibition turned out to be 0.8%.
For `CNC(=O)NS(=O)(=O)c1cc(CCNC(=O)c2cc(Cl)ccc2OC)ccc1OC`, the inhibition is -2.8%.
